pIC50, pKi: −log10 of the molar value.
Key:
[1] = target: Cannabinoid receptor 1 (Rattus norvegicus, UniProt P20272); assay: Inhibitory activity, measured by displacement [3H]CP-55940 from cannabinoid receptor (CB1) in rat brain; assay type: tissue-based
[2] = Inhibitory activity at GABA B receptor, measured by the ability to displace [3H]baclofen from GABA B receptor in rat brain; assay type: tissue-based
[3] = target: GABA-A receptor; anion channel; assay: Inhibitory activity at GABA A receptor, measured by the ability to displace [35S]TBPS from GABA A receptor in rat brain; assay type: tissue-based
[4] = target: GABA-A receptor; anion channel; assay: Inhibitory activity at GABA A receptor, measured by the ability to displace [3H]GABA from GABA A receptor in rat brain; assay type: tissue-based
[5] = target: GABA-A receptor; anion channel; assay: Inhibitory activity at GABA A receptor, measured by the ability to displace [3H]flumazenil from GABA A receptor in rat brain; assay type: tissue-based
[6] = target: GABA-A receptor; anion channel; assay: Inhibitory activity at GABA A receptor, measured by the ability to displace [3H]zolpidem from GABA A receptor in rat brain; assay type: tissue-based
[7] = target: T1, Gastrin/cholecystokinin type B receptor (Rattus norvegicus, UniProt P30553); assay: Inhibitory activity by measuring its ability to displace [3H]L-365260 from cholecystokinin receptor in rat brain; assay type: tissue-based
T1 sequence (P30553 whole entry): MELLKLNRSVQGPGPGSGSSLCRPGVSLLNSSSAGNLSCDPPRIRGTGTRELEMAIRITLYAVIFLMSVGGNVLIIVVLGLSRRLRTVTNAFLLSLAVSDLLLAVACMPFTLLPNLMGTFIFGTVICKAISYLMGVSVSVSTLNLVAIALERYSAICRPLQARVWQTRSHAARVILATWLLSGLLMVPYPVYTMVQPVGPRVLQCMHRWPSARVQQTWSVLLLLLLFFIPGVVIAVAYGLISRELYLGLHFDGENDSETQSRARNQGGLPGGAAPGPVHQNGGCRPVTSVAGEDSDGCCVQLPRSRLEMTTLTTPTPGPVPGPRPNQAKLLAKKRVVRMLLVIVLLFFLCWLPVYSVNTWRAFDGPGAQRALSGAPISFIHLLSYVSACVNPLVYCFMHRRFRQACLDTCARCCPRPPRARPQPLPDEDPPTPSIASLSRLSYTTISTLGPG

[8] = target: Adrenergic receptor alpha; assay: Inhibitory activity by measuring its ability to displace [3H]WB-4101 from alpha-adrenergic receptor in rat brain; assay type: tissue-based
[9] = target: Adrenergic receptor alpha; assay: Inhibitory activity by measuring its ability to displace [3H]clonidine from alpha-adrenergic receptor in rat brain; assay type: tissue-based
[10] = target: Adrenergic receptor beta (Rattus norvegicus, UniProt P18090+P10608+P26255); assay: Inhibitory activity by measuring its ability to displace [125I]pindolol from beta-adrenergic receptor in rat brain; assay type: tissue-based
[11] = Inhibitory activity by measuring its ability to displace [3H]glycine from glycine receptor in rat brain; assay type: tissue-based
[12] = target: Glutamate NMDA receptor; assay: Inhibitory activity by measuring its ability to displace [3H]-MK-801 from glutamate(NMDA) receptor in rat brain; assay type: tissue-based
[13] = Tested for inhibitory activity by measuring its ability to displace [3H]AMPA from glutamate (non-NMDA) receptor in rat brain; assay type: tissue-based
[14] = Inhibitory activity by measuring its ability to displace [3H]spiperone from dopamine or serotonin 5-HT-1 receptors in rat brain; assay type: tissue-based
[15] = target: Opioid receptor (Rattus norvegicus, UniProt P33533+P34975+P33535); assay: Inhibition of [3H]naxolone binding to opiate receptors in rat brain; assay type: tissue-based
[16] = target: Translocator protein (Rattus norvegicus, UniProt P16257); assay: Binding affinity against mitochondrial DBI complex (peripheral benzodiazepine receptor) using primary cultures of glial cells
Translocator protein, sequence (P16257 whole entry, looked up): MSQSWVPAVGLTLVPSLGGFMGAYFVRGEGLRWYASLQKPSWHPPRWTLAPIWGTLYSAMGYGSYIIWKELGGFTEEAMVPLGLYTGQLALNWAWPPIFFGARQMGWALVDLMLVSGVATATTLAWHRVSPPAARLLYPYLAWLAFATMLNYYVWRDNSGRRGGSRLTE
Method in brief: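 Glia from cerebella of 8-day-old Sprague–Dawley rat pups, trypsin-dissociated and grown 14 days (~95% astroglia). Cells lysed in 50 mM Hepes pH 7.4, 4 μg protein per tube. Incubated with [3H]4'-chlorodiazepam and competitor for 90 min at 4 °C, then filtered. Nonspecific binding defined with 10 μM 4'-chlorodiazepam. Triplicate competition curves; IC50 by nonlinear regression, converted to Ki (Bylund–Yamamura).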

[17] = target: Serotonin 2 (5-HT2) receptor (Rattus norvegicus); assay: Inhibitory activity by measuring its ability to displace [3H]ketanserin from serotonin receptor in rat brain
[18] = target: Sigma receptor (Rattus norvegicus); assay: Tested for inhibitory activity by measuring its ability to displace [3H]3-PPP from sigma receptor in rat brain
[19] = target: Adrenergic receptor alpha; assay: Displacement of [3H]clonidine from alpha-adrenergic receptor in rat brain; assay type: tissue-based

Cannabinoid receptor 1, sequence (P20272 whole entry): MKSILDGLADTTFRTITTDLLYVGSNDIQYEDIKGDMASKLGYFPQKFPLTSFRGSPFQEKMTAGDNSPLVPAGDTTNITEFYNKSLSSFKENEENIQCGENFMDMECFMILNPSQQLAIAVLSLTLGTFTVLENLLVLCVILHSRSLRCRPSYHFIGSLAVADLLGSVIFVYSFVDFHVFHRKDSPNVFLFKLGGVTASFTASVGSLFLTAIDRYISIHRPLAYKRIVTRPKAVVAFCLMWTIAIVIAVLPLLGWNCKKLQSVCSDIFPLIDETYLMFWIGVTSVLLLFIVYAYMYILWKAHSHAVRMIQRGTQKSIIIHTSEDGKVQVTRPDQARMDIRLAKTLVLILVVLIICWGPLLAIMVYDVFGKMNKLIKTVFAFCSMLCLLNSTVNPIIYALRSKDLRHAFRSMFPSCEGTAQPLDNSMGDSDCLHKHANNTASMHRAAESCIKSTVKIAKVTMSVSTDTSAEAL

| Compound | pIC50 [1] | pIC50 [2] | pIC50 [3] | pIC50 [4] | pIC50 [5] | pIC50 [6] | pIC50 [7] | IC50 [8] [nM] | IC50 [9] [nM] | IC50 [10] [nM] | pIC50 [11] | pIC50 [12] | pIC50 [13] | pIC50 [14] | IC50 [15] [nM] | pKi [16] | IC50 [17] [nM] | IC50 [18] [nM] | IC50 [19] [nM] |
| --- | --- | --- | --- | --- | --- | --- | --- | --- | --- | --- | --- | --- | --- | --- | --- | --- | --- | --- | --- |
| CCCN(CCC)C(=O)CCc1c(-c2ccc(Cl)cc2)[nH]c2ccc(Cl)cc12 | < 6.00 | < 6.00 | < 6.00 | < 6.00 | < 6.00 | < 6.00 | < 6.00 | > 1000 | > 1000 | > 1000 | < 6.00 | < 6.00 | < 6.00 | < 6.00 | > 1000 | 7.15 | > 1000 | > 1000 |  |
| CCCN(CCC)C(=O)/C=C/c1c(-c2ccc(Cl)cc2)[nH]c2ccccc12 | < 6.00 | < 6.00 | < 6.00 | < 6.00 | < 6.00 | < 6.00 | < 6.00 | > 1000 | > 1000 | > 1000 | < 6.00 | < 6.00 | < 6.00 | < 6.00 | > 1000 | 6.40 | > 1000 | > 1000 |  |
| CCCCCN(CCCCC)C(=O)Cc1c(-c2ccc(F)cc2)[nH]c2ccccc12 | < 6.00 | < 6.00 | < 6.00 | < 6.00 | < 6.00 | < 6.00 | < 6.00 | > 1000 | > 1000 | > 1000 | < 6.00 | < 6.00 | < 6.00 | < 6.00 | > 1000 | 7.82 | > 1000 | > 1000 |  |
| c1ccc(-c2[nH]c3ccccc3c2CC2=NCCN2)cc1 | < 6.00 | < 6.00 | < 6.00 | < 6.00 | < 6.00 | < 6.00 | < 6.00 | > 1000 | > 1000 | > 1000 | < 6.00 | < 6.00 | < 6.00 | < 6.00 | > 1000 |  | > 1000 | > 1000 |  |
| CCCCCCCCCCNC(=O)Cc1c(-c2ccccc2)[nH]c2ccccc12 | < 6.00 | < 6.00 | < 6.00 | < 6.00 | < 6.00 | < 6.00 | < 6.00 | > 1000 | > 1000 | > 1000 | < 6.00 | < 6.00 | < 6.00 | < 6.00 | > 1000 | < 6.00 | > 1000 | > 1000 |  |
| CCCCCCCCCCCCCCCCCCNC(=O)Cc1c(-c2ccccc2)[nH]c2ccccc12 | < 6.00 | < 6.00 | < 6.00 | < 6.00 | < 6.00 | < 6.00 | < 6.00 | > 1000 |  | > 1000 | < 6.00 | < 6.00 | < 6.00 | < 6.00 | > 1000 |  | > 1000 | > 1000 | > 1000 |
| CCCN(CCC)C(=O)Cc1c(-c2ccc(Br)cc2)[nH]c2ccccc12 | < 6.00 | < 6.00 | < 6.00 | < 6.00 | < 6.00 | < 6.00 | < 6.00 | > 1000 | > 1000 | > 1000 | < 6.00 | < 6.00 | < 6.00 | < 6.00 | > 1000 | 6.67 | > 1000 | > 1000 |  |
| CCCCCCNC(=O)Cc1c(-c2ccccc2)[nH]c2ccccc12 | < 6.00 | < 6.00 | < 6.00 | < 6.00 | < 6.00 | < 6.00 | < 6.00 | > 1000 | > 1000 | > 1000 | < 6.00 | < 6.00 | < 6.00 | < 6.00 | > 1000 | 7.02 | > 1000 | > 1000 |  |
| CCCN(CCC)C(=O)Cc1c(-c2ccc(Cl)cc2)[nH]c2ccc(Cl)cc12 | < 6.00 | < 6.00 | < 6.00 | < 6.00 | < 6.00 | < 6.00 | < 6.00 | > 1000 | > 1000 | > 1000 | < 6.00 | < 6.00 | < 6.00 | < 6.00 | > 1000 | 8.41 | > 1000 | > 1000 |  |
| CCCN(CCC)C(=O)Cc1c(-c2ccc(I)cc2)[nH]c2ccccc12 | < 6.00 | < 6.00 | < 6.00 | < 6.00 | < 6.00 | < 6.00 | < 6.00 | > 1000 | > 1000 | > 1000 | < 6.00 | < 6.00 | < 6.00 | < 6.00 | > 1000 | 6.67 | > 1000 | > 1000 |  |
| CCCCCCCCN(CCCCCCCC)C(=O)Cc1c(-c2ccccc2)[nH]c2ccccc12 | < 6.00 | < 6.00 | < 6.00 | < 6.00 | < 6.00 | < 6.00 | < 6.00 | > 1000 |  | > 1000 | < 6.00 | < 6.00 | < 6.00 | < 6.00 |  | < 6.00 |  |  | > 1000 |
| CCCN(CCC)C(=O)Cc1c(-c2ccc(Cl)cc2)n(C)c2ccccc12 | < 6.00 | < 6.00 | < 6.00 | < 6.00 | < 6.00 | < 6.00 | < 6.00 | > 1000 | > 1000 | > 1000 | < 6.00 | < 6.00 | < 6.00 | < 6.00 | > 1000 | 6.47 | > 1000 | > 1000 |  |
| CCCN(CCC)C(=O)Cc1c(-c2ccccc2)[nH]c2cc(F)ccc12 | < 6.00 | < 6.00 | < 6.00 | < 6.00 | < 6.00 | < 6.00 | < 6.00 | > 1000 | > 1000 | > 1000 | < 6.00 | < 6.00 | < 6.00 | < 6.00 | > 1000 | 6.69 | > 1000 | > 1000 |  |
| O=C1Cc2c(-c3ccccc3)[nH]c3cccc(c23)N1 | < 6.00 | < 6.00 | < 6.00 | < 6.00 | < 6.00 | < 6.00 | < 6.00 | > 1000 | > 1000 | > 1000 | < 6.00 | < 6.00 | < 6.00 | < 6.00 | > 1000 |  | > 1000 | > 1000 |  |

From ChEMBL document CHEMBL1126834, “Chemistry, binding affinities, and behavioral properties of a new class of "antineophobic" mitochondrial DBI receptor complex (mDRC) ligands” (J Med Chem, 1993)
